Here are results for 30 molecules from PubChem BioAssay.

The nature of assay [1]: nonspecific flux increase, KCNQ1-free cells – parental CHO cells, counter-screen for KCNQ1 potentiator project (AID 493006;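 active = duplicate-averaged activation above buffer control mean plus 5 SD of those controls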). To be noted: parental CHO-K1 cells, FluxOR thallium flux, at 10 µM; hits give high values. In outline: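 Test system: parental CHO-K1 cells, FluxOR dye-loaded / Probe or stimulus: potassium plus thallium depolarizing stimulus, 5x stock 12.5 mM K2SO4, Tl2SO4 / Timing: overnight 37 °C plating, 90 min dye, 20 min dark compound / Measured by: kinetic thallium-flux fluorescence / Read-out: max-minus-min fluorescence over baseline, percent of buffer-to-R-L3 span / Benchmarks: buffer and R-L3 controls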

In assay [2] the target is Potassium voltage-gated channel subfamily KQT member 1 (Homo sapiens) (UniProt P51787). As to the kind of experiment: enhancement of KCNQ1 channel thallium flux – FluxOR thallium flux, CHO cells, duplicates, confirmation (AID 493007).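 As to outcome: cells depolarized by a potassium plus thallium sulfate stimulus after compound.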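 As to potentiation: 0% = buffer-only wells and 100% = R-L3 activator control.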 The settings on record: KCNQ1 cell line, FluxOR thallium flux fluorescence, at 10 µM; hits give high values, % of reference activator effect, buffer zero. The gist of the method: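 Assay system: CHO cells carrying KCNQ1 | Controls: Buffer and R-L3 controls | Schedule: FluxOR dye loading 90 min, compound exposure 20 min, room temperature | Read-out: Baseline-normalized fluorescence change, percent of buffer-to-R-L3 range | Replicates: Each compound tested in duplicate | Technique: Kinetic thallium influx fluorescence with FluxOR dye, 10 s baseline, 110 s post-stimulus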

Assay [3] concerns the target Potassium voltage-gated channel subfamily KQT member 2 (Rattus norvegicus) (UniProt O88943). Kind of assay: KCNQ2 thallium flux enhancement – KCNQ2-CHO-K1 cells, selectivity assay for KCNQ1 potentiator project (AID 493009;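 active = mean duplicate potentiation above the buffer control mean plus 5 SD of buffer wells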;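 also: assay conditions were tuned for KCNQ1 rather than KCNQ2 modulators; signal is max minus min fluorescence divided by baseline after thallium stimulus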). The settings on record: FluxOR thallium flux fluorescence, at 10 µM; hits give high values, scaled: buffer 0, activator control 100.
For assay [4], the target named is Potassium voltage-gated channel subfamily KQT member 1 (Homo sapiens) (UniProt P51787). As to the kind of experiment: KCNQ1 activators by electrophysiology – IonWorks patch clamp, KCNQ1-CHO cells, orthogonal assay for KCNQ1 potentiator project, confirmation (AID 493184;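 active = current rise at least 3 SD above the untreated control mean in each of two repeat wells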). The settings on record: automated patch clamp current, at 10 µM; hits give high values. In outline:
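Material: KCNQ1-expressing CHO cells; doses: 10 µM final, single point; probe or stimulus: voltage step from -90 mV holding to +40 mV, 2,000 ms; signal: automated voltage clamp, amphotericin B perforated patch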
(Patch clamp records ionic current or voltage across a cell membrane.)

SMILES strings stand for the structures. Activity calls are given as the source filed them.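 The calls were made as follows, unless noted: active = potentiation averaged over duplicate wells exceeding buffer-only control mean by more than 3 SD; inactive = the rest.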

Sequence of Potassium voltage-gated channel subfamily KQT member 1 (Homo sapiens) (P51787 whole entry, looked up): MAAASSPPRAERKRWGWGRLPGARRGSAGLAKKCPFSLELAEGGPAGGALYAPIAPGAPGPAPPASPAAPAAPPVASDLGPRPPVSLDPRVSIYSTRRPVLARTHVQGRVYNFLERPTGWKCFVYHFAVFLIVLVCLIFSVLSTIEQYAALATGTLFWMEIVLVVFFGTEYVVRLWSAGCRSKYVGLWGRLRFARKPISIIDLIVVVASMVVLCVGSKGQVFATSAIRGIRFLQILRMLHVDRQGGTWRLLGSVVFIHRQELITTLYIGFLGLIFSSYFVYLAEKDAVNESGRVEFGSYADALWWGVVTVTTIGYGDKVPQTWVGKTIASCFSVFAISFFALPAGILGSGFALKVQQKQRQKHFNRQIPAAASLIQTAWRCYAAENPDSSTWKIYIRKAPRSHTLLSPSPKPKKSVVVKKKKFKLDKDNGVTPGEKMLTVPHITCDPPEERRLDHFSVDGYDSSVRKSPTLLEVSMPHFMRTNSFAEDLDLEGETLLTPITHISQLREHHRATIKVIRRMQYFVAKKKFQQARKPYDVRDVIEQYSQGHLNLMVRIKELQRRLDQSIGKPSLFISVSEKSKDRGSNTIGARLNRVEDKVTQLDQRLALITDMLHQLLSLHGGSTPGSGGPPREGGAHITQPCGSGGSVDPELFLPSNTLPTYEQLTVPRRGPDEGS
Sequence of Potassium voltage-gated channel subfamily KQT member 2 (Rattus norvegicus) (O88943 whole entry, looked up): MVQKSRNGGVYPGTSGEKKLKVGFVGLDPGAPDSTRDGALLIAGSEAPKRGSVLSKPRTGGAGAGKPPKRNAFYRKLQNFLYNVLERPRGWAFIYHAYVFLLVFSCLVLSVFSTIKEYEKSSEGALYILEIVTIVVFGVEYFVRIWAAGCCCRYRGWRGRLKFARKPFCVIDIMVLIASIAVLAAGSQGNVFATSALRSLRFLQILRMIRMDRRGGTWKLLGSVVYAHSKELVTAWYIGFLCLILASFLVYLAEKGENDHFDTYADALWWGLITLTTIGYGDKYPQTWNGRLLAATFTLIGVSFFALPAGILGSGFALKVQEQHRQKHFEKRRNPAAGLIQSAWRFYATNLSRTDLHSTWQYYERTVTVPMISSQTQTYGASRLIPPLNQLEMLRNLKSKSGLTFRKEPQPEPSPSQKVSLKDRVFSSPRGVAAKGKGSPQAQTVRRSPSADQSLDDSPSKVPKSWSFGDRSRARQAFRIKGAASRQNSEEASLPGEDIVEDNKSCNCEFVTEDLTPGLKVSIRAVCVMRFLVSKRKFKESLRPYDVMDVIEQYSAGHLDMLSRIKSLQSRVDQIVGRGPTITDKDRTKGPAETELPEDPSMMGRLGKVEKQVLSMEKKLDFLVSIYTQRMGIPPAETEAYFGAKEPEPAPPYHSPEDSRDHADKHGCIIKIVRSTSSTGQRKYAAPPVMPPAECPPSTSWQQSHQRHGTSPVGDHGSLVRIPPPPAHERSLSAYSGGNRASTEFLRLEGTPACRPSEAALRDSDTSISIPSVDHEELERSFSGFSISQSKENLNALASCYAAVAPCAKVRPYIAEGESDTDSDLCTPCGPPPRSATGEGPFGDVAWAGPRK

Regarding `O=C(CCN1CCc2ccccc2CC1)c1ccc2c(c1)OCCO2`, the activation in assay [1] was 150% (active). For the same molecule, the potentiation was 38% (active) in assay [2] and 176% (active) in assay [3]. In addition, the outcome in assay [4] was inactive.
For the molecule `C=CCn1c(O)c(N=NC(=S)Nc2ccccc2F)c2cc(S(=O)(=O)N3CCOCC3)ccc21`, the outcome in assay [1], in assay [3] and in assay [4] was inactive. Also, in assay [2], the potentiation is 26.5% (active).
As to `COc1ccc(N2CCN(C(=S)NC(=O)c3cccs3)CC2)c([N+](=O)[O-])c1`, the activation in assay [1] is 139% (active). Besides, the potentiation in assay [2] was 74.5% (active); in assay [3], 232% (active). Further, the result in assay [4] was inactive.
On to `CN(C)CCCN1c2ccccc2Sc2ccc(Cl)cc21`, for which the result in assay [1], in assay [2], in assay [3] and in assay [4] was inactive.
In the case of `COc1ccc([N+](=O)[O-])cc1NC(=O)c1cccnc1`, the outcome in assay [1], in assay [2], in assay [3] and in assay [4] was inactive.
Turning to `c1ccc2[nH]c(-c3ccc4c(c3)OCO4)nc2c1`, the result in assay [1], in assay [2], in assay [3] and in assay [4] was inactive.
Turning to `CCOC(=O)C1=NN(C(=O)c2ccccc2)C(O)(c2ccc(C)cc2)C1` (stereo not given), the activation in assay [1] was 141% (active). Also, the results for the potentiation in assay [2] and in assay [3] were 49.5% (active) and 216% (active), respectively. The outcome in assay [4] was inactive.
Take `COc1ccc(C(=O)CSc2nnc(CNC(=O)c3ccc(OC)cc3)n2C)cc1`: the result in assay [1], in assay [3] and in assay [4] was inactive. The potentiation in assay [2] is 21% (active).
In the case of `O=C(CSc1nc2cc(Cl)ccc2s1)c1cc2ccccc2o1`, the result in assay [1], in assay [2], in assay [3] and in assay [4] was inactive.
Turning to `O=c1cc(-c2ccccc2)cc(-c2ccccc2)n1O`, the activation in assay [1] was 254% (active). Also, the potentiation in assay [2] is 87.5% (active); in assay [3] it was 322% (active). Also, in assay [4], the result was inactive.
On to `C=C(C)CNC(=O)c1ccc(OC2CCN(C(=O)COC)CC2)cc1`, for which the outcome in assay [1], in assay [2], in assay [3] and in assay [4] was inactive.
Turning to `COc1ccc(N=Nc2ccc(O)c3ncccc23)cc1`, the activation in assay [1] is 176% (active). Besides, the potentiation in assay [2] was 90% (active); in assay [3] it was 249% (active). Moreover, the result in assay [4] was inactive.
For `O=C1c2ccccc2NC(c2ccc(-c3cccc(Cl)c3)o2)N1O` (stereo not given), the outcome in assay [1], in assay [2], in assay [3] and in assay [4] was inactive.
On to `Cc1nn(C)c(C(=O)NC(=S)Nc2ccc([N+](=O)[O-])cc2)c1Cl`, for which, in assay [1], the activation was 166% (active). In addition, the figures for the potentiation in assay [2] and in assay [3] were 72% (active) and 196% (active), respectively. For the same molecule, the result in assay [4] was inactive.
With `COc1ccccc1C(=O)NNC(=O)C(=O)Nc1cccc(Cl)c1C`, the activation in assay [1] is 612% (active). In addition, the potentiation in assay [2] was 206% (active); in assay [3], 580% (active). Moreover, the result in assay [4] was inactive.
Turning to `CSc1ccccc1NC(=O)c1ccc2c(c1)CCN2S(C)(=O)=O`, the result in assay [1], in assay [2], in assay [3] and in assay [4] was inactive.
On to `COc1ccc(-n2nc(C(=O)NCC(=O)N3CCC(C(N)=O)CC3)c3ccccc3c2=O)cc1`, for which the outcome in assay [1], in assay [2], in assay [3] and in assay [4] was inactive.
For `O=C(c1ccco1)N1CCN(S(=O)(=O)c2ccc(F)cc2)CC1`, the outcome in assay [1], in assay [2], in assay [3] and in assay [4] was inactive.
In the case of `O=C(NC(=S)N1CCc2ccccc21)c1ccccc1Br`, the activation in assay [1] is 537% (active). Moreover, the potentiation was 208% (active) in assay [2] and 490% (active) in assay [3]. In addition, the outcome in assay [4] was inactive.
In the case of `COc1ccc(NC(=O)/C(=C/c2ccc(OC(C)=O)c(OC)c2)NC(C)=O)cc1`, the outcome in assay [1], in assay [2], in assay [3] and in assay [4] was inactive.
Turning to `Cc1nn(-c2ccccc2)nc1C(=O)NNC(=O)c1cccc2ccccc12`, the result in assay [1] and in assay [4] was inactive. Also, the potentiation in assay [2] was 53% (active); in assay [3] it was 182% (active).
With `Cc1cccc(NC(=O)c2ccc(COc3ccccc3[N+](=O)[O-])o2)n1`, the outcome in assay [1], in assay [2], in assay [3] and in assay [4] was inactive.
As for `OC(CNC1CCCCC1)COCCOc1ccc(Br)cc1` (stereo not given), the result in assay [1], in assay [2], in assay [3] and in assay [4] was inactive.
Regarding `CCNc1nc(NCC)n2c(SCC(=O)Nc3ccc(F)cc3)nnc2n1`, the outcome in assay [1], in assay [2], in assay [3] and in assay [4] was inactive.
Regarding `CC(C)C(=O)Nc1c(-c2ccccc2F)c(=O)c2ccccc2n1C`, the result in assay [1], in assay [2], in assay [3] and in assay [4] was inactive.
For `C=CCn1c(SCc2ccc(C(=O)O)cc2)nc2sc(C)c(C)c2c1=O`, the activation in assay [1] is 216% (active). The values for the potentiation in assay [2] and in assay [3] were 72.5% (active) and 236% (active), respectively. Further, the outcome in assay [4] was inactive.
Take `O=C1CN(C(=O)CSc2nc3cc(Cl)ccc3c(=O)n2Cc2ccccc2)c2ccccc2N1`: the result in assay [1], in assay [3] and in assay [4] was inactive. Further, the potentiation in assay [2] was 22.5% (active).
On to `COc1ccc(NC(=S)N2CCC(C(O)(c3ccccc3)c3ccccc3)CC2)cc1`, for which the outcome in assay [1], in assay [2] and in assay [4] was inactive. In assay [3], the potentiation was 186% (active).
Consider `COc1ccc(-c2cnc3c(c2)CCC3(C#N)C#N)cc1`, for which the outcome in assay [1], in assay [2], in assay [3] and in assay [4] was inactive.
Take `Cc1sc2nc(C(C)C)nc(SCC(=O)N3c4ccccc4CC3C)c2c1C` (stereo not given): the activation in assay [1] is 164% (active). The potentiation in assay [2] is 47.5% (active); in assay [3] it was 177% (active). Also, in assay [4], the result was inactive.
